Converted amounts (≈) assume the structure as drawn. The source made the active and inactive calls. No cut-off for these calls is given here.
Assays:
Candida albicans [1] = assay: Antimicrobial activity against Candida albicans UCD FRI up to 300 ug/disk by disk diffusion method; type: functional, organism-based
Method in brief: (§1)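 Disk diffusion antifungal test, up to 300 μg/disk, read as a zone of inhibition. C. glabrata and C. krusei were clinical strains from the University of Texas Medical Center. C. albicans UCD FR1 was raised in-house by repeated passage through Sabouraud medium containing inhibitory concentrations of fluconazole.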

Candida albicans [2] = assay: Antimicrobial activity against fluconazole-resistant Candida albicans ATCC 14503 up to 300 ug/disk by disk diffusion method; type: functional, organism-based
Oryctolagus cuniculus = organism: Oryctolagus cuniculus; assay: Inhibition of IP3-sensitive Ca2+ channel activity in endoplasmic reticulum of rabbit cerebellum assessed as Ca2+ release; type: tissue-based
Pichia kudriavzevii [3] = assay: Antimicrobial activity against Candida krusei up to 300 ug/disk by disk diffusion method; type: functional, organism-based; method in brief: as §1
Nakaseomyces glabratus [4] = assay: Antimicrobial activity against Candida glabrata up to 300 ug/disk by disk diffusion method; type: functional, organism-based; method in brief: as §1
Candida albicans [5] = assay: Antimicrobial activity against Candida albicans UCD FRI after 16 to 18 hrs by microbroth dilution assay; type: functional
Method in brief: (§2)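 Broth microdilution susceptibility testing, adapted with minor changes from a published method, incubated at 37 °C for 16–18 h; read-out is the minimum inhibitory concentration. C. krusei and C. glabrata strains came from the University of Texas Medical Center. C. albicans UCD FR1 was raised in-house by repeated passage through Sabouraud medium containing inhibitory fluconazole concentrations.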

Candida albicans [6] = assay: Antimicrobial activity against fluconazole-resistant Candida albicans ATCC 14503 after 16 to 18 hrs by microbroth dilution assay; type: functional; method in brief: as §2
Pichia kudriavzevii [7] = assay: Antimicrobial activity against Candida krusei after 16 to 18 hrs by microbroth dilution assay; type: functional; method in brief: as §2
Nakaseomyces glabratus [8] = assay: Antimicrobial activity against Candida glabrata after 16 to 18 hrs by microbroth dilution assay; type: functional; method in brief: as §2

Structure (SMILES): O[C@H]1C[C@H]2CCCCCC[C@@H]3CCN4CCC[C@@H](CCCCCC[C@@H]5CCN(C1)[C@H]2O5)[C@@H]4O3
- Activity (Candida albicans [1]): inactive
- Activity (Candida albicans [2]): inactive
- ED50 (Oryctolagus cuniculus): 6400 nM
- Activity (Pichia kudriavzevii [3]): inactive
- Activity (Nakaseomyces glabratus [4]): inactive

Structure (SMILES): O[C@]12CCCCCC[C@@H]3CCN4CCC[C@H](CCCCCC[C@@H]5CCN(CCC1)[C@H]2O5)[C@@H]4O3 [(+)-DEMETHYLXESTOSPONGIN B]
- MIC (Candida albicans [5]): 30 µg/mL (≈ 64.8 µM)
- MIC (Candida albicans [6]): 100 µg/mL (≈ 216 µM)
- MIC (Pichia kudriavzevii [7]): 30 µg/mL (≈ 64.8 µM)
- MIC (Nakaseomyces glabratus [8]): 30 µg/mL (≈ 64.8 µM)

Structure (SMILES): C1CCC[C@H]2CCCN3CC[C@@H](CCCCCC[C@@H]4CCCN5CC[C@@H](CC1)O[C@@H]45)O[C@@H]23
- MIC (Candida albicans [5]): 100 µg/mL (≈ 224 µM)
- MIC (Candida albicans [6]): 100 µg/mL (≈ 224 µM)
- ED50 (Oryctolagus cuniculus): 300 nM
- MIC (Pichia kudriavzevii [7]): 30 µg/mL (≈ 67.2 µM)
- MIC (Nakaseomyces glabratus [8]): 30 µg/mL (≈ 67.2 µM)

Structure (SMILES): OC(Cn1cncn1)(Cn1cncn1)c1ccc(F)cc1F [FLUCONAZOLE]
- MIC (Candida albicans [5]): 100 µg/mL (≈ 327 µM)
- MIC (Candida albicans [6]): 1 µg/mL (≈ 3.27 µM)
- MIC (Pichia kudriavzevii [7]): 100 µg/mL (≈ 327 µM)
- MIC (Nakaseomyces glabratus [8]): 100 µg/mL (≈ 327 µM)

Structure (SMILES): C[C@@H]1[C@H](O)[C@@H](C)/C=C/C=C/C=C/C=C/C=C/C=C/C=C/[C@H](O[C@@H]2O[C@H](C)[C@@H](O)[C@H](N)[C@@H]2O)C[C@@H]2O[C@](O)(C[C@@H](O)C[C@@H](O)[C@H](O)CC[C@@H](O)C[C@@H](O)CC(=O)O[C@H]1C)C[C@H](O)[C@H]2C(=O)O [AMPHOTERICIN B]
- MIC (Candida albicans [5]): 1 µg/mL (≈ 1.08 µM)
- MIC (Candida albicans [6]): 0.3 µg/mL (≈ 0.325 µM)
- MIC (Nakaseomyces glabratus [8]): 1 µg/mL (≈ 1.08 µM)

Structure (SMILES): C1CCC[C@@H]2CCCN3CC[C@@H](CCCCCC[C@@H]4CCCN5CC[C@@H](CC1)O[C@@H]45)O[C@@H]23
- MIC (Candida albicans [5]): 100 µg/mL (≈ 224 µM)
- MIC (Candida albicans [6]): 100 µg/mL (≈ 224 µM)
- MIC (Pichia kudriavzevii [7]): 100 µg/mL (≈ 224 µM)
- MIC (Nakaseomyces glabratus [8]): 100 µg/mL (≈ 224 µM)

Structure (SMILES): O[C@]12CCCCCC[C@@H]3CCN4CCC[C@@H](CCCCCC[C@@H]5CCN(CCC1)[C@H]2O5)[C@@H]4O3
- MIC (Candida albicans [5]): 100 µg/mL (≈ 216 µM)
- MIC (Candida albicans [6]): 100 µg/mL (≈ 216 µM)
- ED50 (Oryctolagus cuniculus): 800 nM
- MIC (Pichia kudriavzevii [7]): 100 µg/mL (≈ 216 µM)
- MIC (Nakaseomyces glabratus [8]): 100 µg/mL (≈ 216 µM)

From ChEMBL document CHEMBL1159327, “(+)-7S-Hydroxyxestospongin A from the marine sponge Xestospongia sp. and absolute configuration of (+)-xestospongin D” (2002)
